Experiments:
[1] = Lipophilicity, log k of the compound by HPLC analysis; assay type: physicochemical
Method in brief: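 Mobile phase MeOH/water 70:30, 1.0 mL/min, column at 45 °C, samples at 10 °C, photodiode array detection. log k calculated from k.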

Cholinesterase = Cholinesterase (Equus caballus, UniProt P81908); test: Inhibition of equine BChE using after 10 mins by Ellman's method
Method in brief: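 BChE from equine serum, diluted in phosphate buffer (0.1 M, pH 8). Catalytic activity in the final mixture was 0.14 U/mL. Enzyme was preincubated with compound (dioxane stock diluted in water) for 5 min at 25 °C. Then 0.5 mM DTNB and 0.25 mM acetylthiocholine were added, incubated 10 min at 25 °C, and absorbance read at 412 nm. IC50 taken from %inhibition versus concentration, 3 replicates.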

Acetylcholinesterase = Acetylcholinesterase (Electrophorus electricus, UniProt O42275); test: Inhibition of Electrophorus electricus AChE using acetylthiocholine as substrate after 10 mins by Ellman's method
Chain of Acetylcholinesterase (O42275 whole entry): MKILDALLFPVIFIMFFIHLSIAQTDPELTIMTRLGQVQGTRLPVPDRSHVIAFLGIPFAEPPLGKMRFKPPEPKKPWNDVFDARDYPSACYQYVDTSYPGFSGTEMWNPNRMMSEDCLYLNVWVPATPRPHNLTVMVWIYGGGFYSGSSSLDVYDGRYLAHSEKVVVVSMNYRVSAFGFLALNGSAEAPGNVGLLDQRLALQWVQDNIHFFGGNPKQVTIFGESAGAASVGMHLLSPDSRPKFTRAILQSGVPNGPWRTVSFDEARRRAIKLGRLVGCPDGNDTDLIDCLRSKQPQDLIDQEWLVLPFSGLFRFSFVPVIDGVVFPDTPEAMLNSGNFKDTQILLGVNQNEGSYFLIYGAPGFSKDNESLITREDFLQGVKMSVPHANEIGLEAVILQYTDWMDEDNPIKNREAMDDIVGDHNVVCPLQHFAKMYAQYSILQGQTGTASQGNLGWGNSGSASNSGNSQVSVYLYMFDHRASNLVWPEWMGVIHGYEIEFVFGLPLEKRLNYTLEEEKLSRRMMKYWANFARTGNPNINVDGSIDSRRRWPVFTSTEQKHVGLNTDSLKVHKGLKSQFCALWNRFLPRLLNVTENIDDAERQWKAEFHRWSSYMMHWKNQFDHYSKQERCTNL

[2] = Lipophilicity, log P of the compound calculated using ChemOffice software
MCF7 [3] = test: Growth inhibition of human MCF7 cells at 0.01 to 100 umol/l measured immediately by xCelligence RTCA SP assay; assay type: cell-based
Method in brief: (§1)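 MCF7 (p37) grown in DMEM with 10% FCS, penicillin-streptomycin and 0.01 mg/mL insulin. Seeded at 75.000 cells/well on impedance E-plates and monitored hourly as cell index. Treated in log phase with compounds in DMSO, 0.01–2500 µmol/L, in triplicate. CI normalized to the last point before addition. Vehicle control 0.1% DMSO; 10% DMSO as 0% viability. IC50 taken at 24 h.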

MCF7 [4] = test: Growth inhibition of human MCF7 cells at 2500 umol/l measured immediately by xCelligence RTCA SP assay; assay type: cell-based; conditions: mcf7, 2500 µM; method in brief: as §1
MCF7 [5] = test: Growth inhibition of human MCF7 cells at 1000 umol/l measured immediately by xCelligence RTCA SP assay; assay type: cell-based; conditions: mcf7, 1000 µM; method in brief: as §1
HepG2 [6] = test: Growth inhibition of human HepG2 cells at >10 umol/l after 24 hrs by MTS assay; assay type: cell-based; conditions: hepg2, 24 h
Method in brief: (§2)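 HepG2 (p13) grown in MEM with 10% FBS, L-glutamine and non-essential amino acids at 37 °C, 5% CO2. Seeded at 10,000 cells/well and treated next day with compounds in DMSO, 12 concentrations (0.001–5000 or 0.001–2500 µmol/L), in triplicate. Controls were untreated cells, 10% DMSO (0% viability), no cells and vehicle. After 24 h, MTS reagent was added for 3.5 h at 37 °C and A490 was read. IC50 from curve fit.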

MCF7 [7] = test: Cytotoxicity against human MCF7 cells after 24 hrs by xCelligence RTCA SP assay; assay type: cell-based; conditions: MCF7, 24 h; method in brief: as §1
HepG2 [8] = test: Cytotoxicity against human HepG2 cells after 24 hrs by MTS assay; assay type: cell-based; conditions: HepG2, 24 h; method in brief: as §2
MCF7 [9] = test: Growth inhibition of human MCF7 cells at 2500 umol/l measured after 24 hrs by xCelligence RTCA SP assay; assay type: cell-based; conditions: mcf7, 24 h, 2500 µM; method in brief: as §1
MCF7 [10] = test: Growth inhibition of human MCF7 cells at 1000 umol/l measured after 24 hrs by xCelligence RTCA SP assay; assay type: cell-based; conditions: mcf7, 24 h, 1000 µM; method in brief: as §1
HepG2 [11] = test: Growth inhibition of human HepG2 cells at <1000 umol/l after 24 hrs by MTS assay; assay type: cell-based; conditions: hepg2, 24 h; method in brief: as §2
HepG2 [12] = test: Growth inhibition of human HepG2 cells at >1000 umol/l after 24 hrs by MTS assay; assay type: cell-based; conditions: hepg2, 24 h; method in brief: as §2
HepG2 [13] = test: Growth inhibition of human HepG2 cells at <100 umol/l after 24 hrs by MTS assay; assay type: cell-based; conditions: hepg2, 24 h; method in brief: as §2
HepG2 [14] = test: Growth inhibition of human HepG2 cells at >100 umol/l after 24 hrs by MTS assay; assay type: cell-based; conditions: hepg2, 24 h; method in brief: as §2

Chain of Cholinesterase (P81908 whole entry): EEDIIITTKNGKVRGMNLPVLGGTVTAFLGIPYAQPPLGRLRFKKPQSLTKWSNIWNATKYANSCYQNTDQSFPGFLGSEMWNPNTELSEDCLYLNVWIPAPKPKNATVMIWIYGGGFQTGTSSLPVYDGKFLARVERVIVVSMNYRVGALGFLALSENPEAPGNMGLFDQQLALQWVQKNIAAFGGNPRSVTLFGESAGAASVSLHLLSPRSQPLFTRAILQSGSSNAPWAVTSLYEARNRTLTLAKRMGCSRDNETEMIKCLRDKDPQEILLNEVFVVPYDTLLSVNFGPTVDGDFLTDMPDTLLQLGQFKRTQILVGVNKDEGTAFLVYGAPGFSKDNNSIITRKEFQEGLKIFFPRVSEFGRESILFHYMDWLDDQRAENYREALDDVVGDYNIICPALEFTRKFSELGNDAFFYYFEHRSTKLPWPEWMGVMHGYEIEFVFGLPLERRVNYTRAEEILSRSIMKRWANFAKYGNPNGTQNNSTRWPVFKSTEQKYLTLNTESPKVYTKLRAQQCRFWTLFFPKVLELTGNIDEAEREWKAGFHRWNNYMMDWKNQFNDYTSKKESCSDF

Compound | log K [1] | IC50 (Cholinesterase) | IC50 (Acetylcholinesterase) | logP [2] | other results
CCC[C@H](NC(=O)OCC(F)(F)C(F)F)C(=O)N[C@H](C)c1nc2ccc(F)cc2s1 | 0.5415 | 43.9 µM | 30.7 µM | 4.11 | 
CCC[C@H](NC(=O)OCC)C(=O)N[C@H](C)c1nc2ccc(F)cc2s1 | 0.4873 | 14.1 µM | 34.8 µM | 3.52 | 
CCN(C)C(=O)Oc1cccc([C@H](C)N(C)C)c1 [RIVASTIGMINE] |  |  |  | 2.36 | 
CCCCOC(=O)N[C@@H](CCC)C(=O)N[C@H](C)c1nc2ccc(F)cc2s1 | 0.7231 | 19.6 µM | 28 µM | 4.43 | 
COC(=O)N[C@H](C(=O)N[C@H](C)c1nc2ccc(F)cc2s1)C(C)C | 0.4113 | 32 µM | 91.2 µM | 3.17 | 
CC(C)[C@H](NC(=O)OCC(Cl)(Cl)Cl)C(=O)N[C@H](C)c1nc2ccc(F)cc2s1 | 0.8043 | 26.6 µM | 30.3 µM | 4.89 | 
CCC[C@H](NC(=O)OCC(C)C)C(=O)N[C@H](C)c1nc2ccc(F)cc2s1 | 0.7063 | 26.1 µM | 20.2 µM | 4.41 | growth inhibition (GI) (MCF7 [3]): Non-toxic; growth inhibition (GI) (MCF7 [4]): Toxic; growth inhibition (GI) (MCF7 [5]): Toxic; growth inhibition (GI) (HepG2 [6]): Toxic; IC50 (MCF7 [7]): 612 µM; IC50 (HepG2 [8]): 275 µM
CCC[C@H](NC(=O)OC)C(=O)N[C@H](C)c1nc2ccc(F)cc2s1 | 0.4166 | 20.4 µM | 48.8 µM | 3.19 | 
CC(C)[C@H](NC(=O)OCCCl)C(=O)N[C@H](C)c1nc2ccc(F)cc2s1 | 0.5014 | 54.2 µM | 47.5 µM | 3.88 | 
CCC[C@H](NC(=O)OC(C)C)C(=O)N[C@H](C)c1nc2ccc(F)cc2s1 | 0.5752 | 32.2 µM | 21.3 µM | 3.84 | growth inhibition (GI) (MCF7 [3]): Non-toxic; growth inhibition (GI) (MCF7 [4]): Toxic; growth inhibition (GI) (MCF7 [5]): Toxic; growth inhibition (GI) (HepG2 [6]): Toxic; IC50 (MCF7 [7]): 1210 µM; IC50 (HepG2 [8]): 273 µM
CCCOC(=O)N[C@@H](CCC)C(=O)N[C@H](C)c1nc2ccc(F)cc2s1 | 0.5873 | 19.3 µM | 28.5 µM | 4.01 | 
CC(C)OC(=O)N[C@H](C(=O)N[C@H](C)c1nc2ccc(F)cc2s1)C(C)C [BENTHIAVALICARB-ISOPROPYL] | 0.5725 | 41.1 µM | 95 µM | 3.82 | 
CCC[C@H](NC(=O)OCC(Cl)(Cl)Cl)C(=O)N[C@H](C)c1nc2ccc(F)cc2s1 | 0.8297 | 62.7 µM | 28.6 µM | 4.91 | 
COc1ccc2c3c1O[C@H]1C[C@@H](O)C=C[C@@]31CCN(C)C2 [GALANTAMINE] |  |  |  | 1.41 | 
CC(C)COC(=O)N[C@H](C(=O)N[C@H](C)c1nc2ccc(F)cc2s1)C(C)C | 0.7041 | 41.1 µM | 49.3 µM | 4.39 | 
CC(C)[C@H](NC(=O)OCCBr)C(=O)N[C@H](C)c1nc2ccc(F)cc2s1 | 0.5418 |  | 47.2 µM | 4 | 
CC(C)[C@H](NC(=O)OCC(F)(F)C(F)F)C(=O)N[C@H](C)c1nc2ccc(F)cc2s1 | 0.5237 | 33.8 µM | 29 µM | 4.09 | 
CCC[C@H](NC(=O)OCC(F)(F)F)C(=O)N[C@H](C)c1nc2ccc(F)cc2s1 | 0.5825 | 59 µM | 29.3 µM | 4.16 | 
CCCCOC(=O)N[C@H](C(=O)N[C@H](C)c1nc2ccc(F)cc2s1)C(C)C | 0.7135 | 62.5 µM | 68.1 µM | 4.41 | 
CCC[C@H](NC(=O)OCC(F)(F)C(F)(F)C(F)(F)F)C(=O)N[C@H](C)c1nc2ccc(F)cc2s1 | 0.9463 | 59.8 µM | 46 µM | 5.37 | 
CC(C)[C@H](NC(=O)OCC(F)(F)F)C(=O)N[C@H](C)c1nc2ccc(F)cc2s1 | 0.5643 | 72 µM | 49.4 µM | 4.15 | 
CCOC(=O)N[C@H](C(=O)N[C@H](C)c1nc2ccc(F)cc2s1)C(C)C | 0.4834 | 35.6 µM | 153 µM | 3.51 | growth inhibition (GI) (MCF7 [3]): Non-toxic; growth inhibition (GI) (MCF7 [9]): Non-toxic; growth inhibition (GI) (MCF7 [10]): Non-toxic; growth inhibition (GI) (MCF7 [4]): Toxic; growth inhibition (GI) (MCF7 [5]): Toxic; growth inhibition (GI) (HepG2 [11]): Non-toxic; growth inhibition (GI) (HepG2 [12]): Toxic; IC50 (MCF7 [7]): > 4390 µM; IC50 (HepG2 [8]): > 5000 µM
CCC[C@H](NC(=O)OCCCl)C(=O)N[C@H](C)c1nc2ccc(F)cc2s1 | 0.514 | 54.1 µM | 35.4 µM | 3.9 | 
CCCOC(=O)N[C@H](C(=O)N[C@H](C)c1nc2ccc(F)cc2s1)C(C)C | 0.5851 | 70.4 µM | 109 µM | 3.99 | growth inhibition (GI) (MCF7 [3]): Non-toxic; growth inhibition (GI) (MCF7 [10]): Non-toxic; growth inhibition (GI) (MCF7 [4]): Toxic; growth inhibition (GI) (MCF7 [5]): Toxic; growth inhibition (GI) (HepG2 [13]): Non-toxic; growth inhibition (GI) (HepG2 [14]): Toxic; IC50 (MCF7 [7]): 4390 µM; IC50 (HepG2 [8]): 1730 µM
CC(C)[C@H](NC(=O)OCC(F)(F)C(F)(F)C(F)(F)F)C(=O)N[C@H](C)c1nc2ccc(F)cc2s1 | 0.9218 | 83.2 µM | 85.5 µM | 5.35 | 

Source: ChEMBL document CHEMBL2331490, “Synthesis and in vitro evaluation of new derivatives of 2-substituted-6-fluorobenzo[d]thiazoles as cholinesterase inhibitors” (Bioorg Med Chem, 2013)
